In ChEMBL document CHEMBL2434871, “Discovery of a potent dual EGFR/HER-2 inhibitor L-2 (selatinib) for the treatment of cancer” (Eur J Med Chem, 2013):
pIC50: −log10 of the molar value.

How the values were obtained:
[1] = biological target: Receptor tyrosine-protein kinase erbB-2 (Homo sapiens, UniProt P04626); assay: Inhibition of HER-2 (unknown origin) using poly-(Glu4-Tyr) as substrate after 1 hr by ELISA-based spectrophotometry
In short: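 ELISA on plates pre-coated with poly(Glu,Tyr 4:1) substrate. Serially diluted compounds plus ATP were added in 50 mM HEPES pH 7.4 containing 20 mM MgCl₂, 0.2 mM MnCl₂, 0.1 mM Na₃VO₄ and 1 mM DTT. Phosphotyrosine was detected with anti-phosphotyrosine antibody PY99 (1:500), then HRP anti-mouse IgG, then o-phenylenediamine/H₂O₂ at pH 5.5.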

[2] = biological target: Epidermal growth factor receptor (Homo sapiens, UniProt P00533); assay: Inhibition of EGFR (unknown origin) using poly-(Glu4-Tyr) as substrate after 1 hr by ELISA-based spectrophotometry
Mus musculus [3] = assay: Toxicity in BALB/c athymic mouse xenografted with human NCI-N87 cells assessed as death at 200 mg/kg, po qd after 4 days; format: organism-based; parameters: dose 200 mg/kg, route oral; details: in vivo, 96 h
In short: (§1)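 Female BALB/c athymic mice, 4-6 weeks old and pathogen-free, were housed under sterile conditions. NCI-N87 or SK-OV-3 cells (2 × 10⁶) were implanted s.c. in the right flank. At tumor volumes of 100-300 mm³, mice were randomized to vehicle control (n = 10) or treatment (n = 6). Treatment was the tosylate salt at 200 mg/kg by oral gavage once daily. Mice were monitored for clinical signs, body weight and death.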

Mus musculus [4] = assay: Toxicity in BALB/c athymic mouse xenografted with human NCI-N87 cells assessed as lethargic condition at 200 mg/kg, po qd; format: organism-based; parameters: dose 200 mg/kg, route oral; details: in vivo
BT-474 = assay: Cytotoxicity against human BT474 cells after 72 hrs by SRB assay; format: functional, cell-based; details: BT-474, 72 h
Mus musculus [5] = assay: Toxicity in BALB/c athymic mouse xenografted with human NCI-N87 cells assessed as hematuria at 200 mg/kg, po qd after 4 days; format: organism-based; parameters: dose 200 mg/kg, route oral; details: in vivo, 96 h
Mus musculus [6] = assay: Toxicity in BALB/c athymic mouse xenografted with human SKOV3 cells assessed as weight loss at 200 mg/kg, po qd after 4 days; format: organism-based, SK-OV-3; parameters: dose 200 mg/kg, route oral; details: in vivo, 96 h
Mus musculus [7] = assay: Toxicity in BALB/c athymic mouse xenografted with human SKOV3 cells assessed as lethargic condition at 200 mg/kg, po qd; format: organism-based, SK-OV-3; parameters: dose 200 mg/kg, route oral; details: in vivo
NCI-N87 [8] = assay: Cytotoxicity against human NCI-N87 cells after 72 hrs by SRB assay; format: functional, cell-based; details: NCI-N87, 72 h
Mus musculus [9] = assay: Toxicity in BALB/c athymic mouse xenografted with human NCI-N87 cells assessed as scruffy skin at 200 mg/kg, po qd; format: organism-based; parameters: dose 200 mg/kg, route oral; details: in vivo
Mus musculus [10] = assay: Toxicity in BALB/c athymic mouse xenografted with human SKOV3 cells assessed as scruffy skin at 200 mg/kg, po qd; format: organism-based, SK-OV-3; parameters: dose 200 mg/kg, route oral; details: in vivo
Mus musculus [11] = assay: Toxicity in BALB/c athymic mouse xenografted with human SKOV3 cells assessed as hematuria at 200 mg/kg, po qd after 4 days; format: organism-based, SK-OV-3; parameters: dose 200 mg/kg, route oral; details: in vivo, 96 h
Mus musculus [12] = assay: Toxicity in BALB/c athymic mouse xenografted with human NCI-N87 cells assessed as diarrhea at 200 mg/kg, po qd; format: organism-based; parameters: dose 200 mg/kg, route oral; details: in vivo
Mus musculus [13] = assay: Toxicity in BALB/c athymic mouse xenografted with human NCI-N87 cells assessed as weight loss at 200 mg/kg, po qd after 4 days; format: organism-based; parameters: dose 200 mg/kg, route oral; details: in vivo, 96 h
Mus musculus [14] = assay: Toxicity in BALB/c athymic mouse xenografted with human SKOV3 cells assessed as death at 200 mg/kg, po qd after 4 days; format: organism-based, SK-OV-3; parameters: dose 200 mg/kg, route oral; details: in vivo, 96 h; in short: as §1
Mus musculus [15] = assay: Toxicity in BALB/c athymic mouse xenografted with human SKOV3 cells assessed as diarrhea at 200 mg/kg, po qd; format: organism-based, SK-OV-3; parameters: dose 200 mg/kg, route oral; details: in vivo
Rattus norvegicus [16] = assay: Tmax in Wistar rat at 100 mg/kg, po assessed as lapatinib; format: ADME, organism-based; parameters: dose 100 mg/kg, route oral; details: in vivo
In short: (§2)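 Male Wistar rats (220 ± 10 g), n = 4 per group, given the tosylate salt orally by gavage at 100 mg/kg, suspended in 0.5% sodium carboxymethylcellulose. Blood was sampled at 0.25 to 24 h. Parent compound and the lapatinib metabolite were extracted by C18 solid-phase extraction and analysed by LC/MSn.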

[17] = Cmax in Wistar rat at 100 mg/kg, po; format: ADME, organism-based; parameters: dose 100 mg/kg, route oral; details: in vivo; in short: as §2
[18] = AUC (0 to t) in Wistar rat at 100 mg/kg, po; format: ADME, organism-based; parameters: dose 100 mg/kg, route oral; details: plasma; in short: as §2
Rattus norvegicus [19] = assay: Elimination half life in Wistar rat at 100 mg/kg, po assessed as lapatinib; format: ADME, organism-based; parameters: dose 100 mg/kg, route oral; details: in vivo; in short: as §2
Rattus norvegicus [20] = assay: AUC (0 to t) in Wistar rat at 100 mg/kg, po assessed as lapatinib; format: ADME, organism-based, Plasma; parameters: dose 100 mg/kg, route oral; details: in vivo; in short: as §2
[21] = Tmax in Wistar rat at 100 mg/kg, po; format: ADME, organism-based; parameters: dose 100 mg/kg, route oral; details: in vivo; in short: as §2
[22] = AUC (0 to infinity) in Wistar rat at 100 mg/kg, po; format: ADME, organism-based; parameters: time infinity, dose 100 mg/kg, route oral; details: plasma; in short: as §2
[23] = Mean residence time in Wistar rat at 100 mg/kg, po; format: ADME, organism-based; parameters: dose 100 mg/kg, route oral; details: in vivo; in short: as §2
Rattus norvegicus [24] = assay: AUC (0 to infinity) in Wistar rat at 100 mg/kg, po assessed as lapatinib; format: ADME, organism-based, Plasma; parameters: time infinity, dose 100 mg/kg, route oral; details: in vivo; in short: as §2
SK-OV-3 = assay: Antitumor activity against human SKOV3 cells xenografted in BALB/c athymic mouse assessed as tumor regression at 200 mg/kg, po qd after 21 days relative to vehicle-treated control; details: SK-OV-3, po, 504 h, read-out: TGI
Rattus norvegicus [25] = assay: Mean residence time in Wistar rat at 100 mg/kg, po assessed as lapatinib; format: ADME, organism-based; parameters: dose 100 mg/kg, route oral; details: in vivo; in short: as §2
NCI-N87 [26] = assay: Antitumor activity against human NCI-N87 cells xenografted in BALB/c athymic mouse assessed as tumor regression at 200 mg/kg, po qd after 28 days relative to vehicle-treated control; format: functional; details: NCI-N87, 672 h, read-out: TGI
In short: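 Female BALB/c athymic mice, 4–6 weeks old, received 2 × 10⁶ NCI-N87 or SK-OV-3 cells s.c. in the right flank. At a tumor volume of 100–300 mm³ they were randomized (control n = 10, treated n = 6). Tosylate salt was given at 200 mg/kg qd by oral gavage, and controls received vehicle. Tumor volume was taken as length × width²/2 by caliper. Inhibition = (1 − T/C) × 100% on mean relative tumor volume (RTV). Two-tailed t test.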

Mus musculus [27] = assay: Toxicity in BALB/c athymic mouse xenografted with human SKOV3 cells assessed as bloody stool at 200 mg/kg, po qd after 4 days; format: organism-based, SK-OV-3; parameters: dose 200 mg/kg, route oral; details: in vivo, 96 h
Mus musculus [28] = assay: Toxicity in BALB/c athymic mouse xenografted with human NCI-N87 cells assessed as bloody stool at 200 mg/kg, po qd after 4 days; format: organism-based; parameters: dose 200 mg/kg, route oral; details: in vivo, 96 h
[29] = Aqueous solubility of the compound at 25 degC by shake-flask method; format: physicochemical; details: unbuffered water
Rattus norvegicus [30] = assay: Cmax in Wistar rat at 100 mg/kg, po assessed as lapatinib; format: ADME, organism-based; parameters: dose 100 mg/kg, route oral; details: in vivo; in short: as §2
[31] = Elimination half life in Wistar rat at 100 mg/kg, po; format: ADME, organism-based; parameters: dose 100 mg/kg, route oral; details: in vivo, read-out: beta t1/2 (converted); in short: as §2

Sequence of Epidermal growth factor receptor (P00533 whole entry): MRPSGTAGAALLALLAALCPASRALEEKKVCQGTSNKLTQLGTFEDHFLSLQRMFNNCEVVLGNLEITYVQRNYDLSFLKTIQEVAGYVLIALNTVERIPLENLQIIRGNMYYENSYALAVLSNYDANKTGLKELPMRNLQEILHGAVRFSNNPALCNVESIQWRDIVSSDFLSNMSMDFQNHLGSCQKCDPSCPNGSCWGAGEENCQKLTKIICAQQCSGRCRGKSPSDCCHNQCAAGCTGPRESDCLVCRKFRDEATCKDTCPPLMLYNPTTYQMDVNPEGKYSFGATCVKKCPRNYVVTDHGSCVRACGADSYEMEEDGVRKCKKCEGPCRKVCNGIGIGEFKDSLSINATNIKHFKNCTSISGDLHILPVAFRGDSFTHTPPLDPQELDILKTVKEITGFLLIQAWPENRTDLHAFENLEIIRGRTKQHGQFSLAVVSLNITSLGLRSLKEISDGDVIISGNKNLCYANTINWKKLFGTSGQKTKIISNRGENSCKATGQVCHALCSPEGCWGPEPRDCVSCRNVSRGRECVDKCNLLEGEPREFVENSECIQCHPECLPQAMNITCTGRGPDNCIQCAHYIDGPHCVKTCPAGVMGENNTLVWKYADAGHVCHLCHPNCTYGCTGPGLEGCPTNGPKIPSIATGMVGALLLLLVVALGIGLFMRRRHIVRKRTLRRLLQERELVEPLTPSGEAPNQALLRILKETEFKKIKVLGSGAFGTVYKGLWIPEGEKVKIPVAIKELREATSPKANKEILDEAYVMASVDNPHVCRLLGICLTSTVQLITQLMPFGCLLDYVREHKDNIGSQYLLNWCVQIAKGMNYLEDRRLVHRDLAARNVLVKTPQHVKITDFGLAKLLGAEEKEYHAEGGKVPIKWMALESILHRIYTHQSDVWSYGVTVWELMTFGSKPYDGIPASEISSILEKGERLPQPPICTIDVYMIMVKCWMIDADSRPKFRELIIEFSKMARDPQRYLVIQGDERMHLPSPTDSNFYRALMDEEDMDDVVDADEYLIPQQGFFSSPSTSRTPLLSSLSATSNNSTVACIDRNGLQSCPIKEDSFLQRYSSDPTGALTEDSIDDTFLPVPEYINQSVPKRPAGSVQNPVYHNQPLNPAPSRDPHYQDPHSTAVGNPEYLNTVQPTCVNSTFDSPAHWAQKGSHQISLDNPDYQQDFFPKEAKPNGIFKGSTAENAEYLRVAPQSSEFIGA
Sequence of Receptor tyrosine-protein kinase erbB-2 (P04626 whole entry): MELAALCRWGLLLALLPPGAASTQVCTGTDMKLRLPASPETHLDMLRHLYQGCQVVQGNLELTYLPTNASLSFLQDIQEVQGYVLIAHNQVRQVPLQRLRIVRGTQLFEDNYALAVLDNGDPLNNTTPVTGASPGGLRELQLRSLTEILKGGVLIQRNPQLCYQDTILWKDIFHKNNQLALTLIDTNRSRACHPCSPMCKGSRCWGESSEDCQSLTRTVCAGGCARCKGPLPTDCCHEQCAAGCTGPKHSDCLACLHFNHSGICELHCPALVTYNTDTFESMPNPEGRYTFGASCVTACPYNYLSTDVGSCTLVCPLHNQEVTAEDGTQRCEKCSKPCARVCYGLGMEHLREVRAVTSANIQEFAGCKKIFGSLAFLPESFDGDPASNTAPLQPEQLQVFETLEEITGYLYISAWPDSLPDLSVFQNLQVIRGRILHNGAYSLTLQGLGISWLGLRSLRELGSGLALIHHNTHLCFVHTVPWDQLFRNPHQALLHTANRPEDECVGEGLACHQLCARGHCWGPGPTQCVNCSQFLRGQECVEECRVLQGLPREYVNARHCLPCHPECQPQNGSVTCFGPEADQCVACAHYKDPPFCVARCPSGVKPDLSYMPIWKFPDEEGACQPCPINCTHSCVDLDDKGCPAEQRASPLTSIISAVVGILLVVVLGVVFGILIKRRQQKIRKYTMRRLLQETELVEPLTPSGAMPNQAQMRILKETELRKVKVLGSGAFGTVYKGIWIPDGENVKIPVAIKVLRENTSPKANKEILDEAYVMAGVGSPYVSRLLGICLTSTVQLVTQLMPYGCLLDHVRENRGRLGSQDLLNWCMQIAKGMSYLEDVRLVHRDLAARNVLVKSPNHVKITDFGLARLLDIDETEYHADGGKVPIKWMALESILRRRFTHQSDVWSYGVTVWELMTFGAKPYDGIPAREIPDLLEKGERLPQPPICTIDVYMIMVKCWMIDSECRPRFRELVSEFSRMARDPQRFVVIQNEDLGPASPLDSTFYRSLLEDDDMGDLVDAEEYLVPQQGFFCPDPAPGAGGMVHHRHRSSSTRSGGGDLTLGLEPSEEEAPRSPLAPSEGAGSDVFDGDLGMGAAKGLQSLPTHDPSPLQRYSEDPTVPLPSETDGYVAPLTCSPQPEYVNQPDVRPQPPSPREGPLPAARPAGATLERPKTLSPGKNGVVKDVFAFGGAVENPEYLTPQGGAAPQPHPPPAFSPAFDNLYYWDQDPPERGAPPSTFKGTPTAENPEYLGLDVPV

CCOC(=O)N1CCN(Cc2ccc(-c3ccc4ncnc(Nc5ccc(OCc6cccc(F)c6)c(Cl)c5)c4c3)o2)CC1
pIC50 [1]: 7.84
pIC50 [2]: 7.55

Cc1ccc(S(=O)(=O)O)cc1.Fc1cccc(COc2ccc(Nc3ncnc4ccc(-c5ccc(CN6CCNCC6)o5)cc34)cc2Cl)c1
pIC50 [1]: 7.91
Activity (Mus musculus [3]): Toxic
Activity (Mus musculus [4]): Toxic
pIC50 (BT-474): 7.38
Activity (Mus musculus [5]): Toxic
Activity (Mus musculus [6]): Toxic
Activity (Mus musculus [7]): Toxic
pIC50 (NCI-N87 [8]): 7.53
Activity (Mus musculus [9]): Toxic
Activity (Mus musculus [10]): Toxic
Activity (Mus musculus [11]): Toxic
Activity (Mus musculus [12]): Toxic
Activity (Mus musculus [13]): Toxic
Activity (Mus musculus [14]): Toxic
Activity (Mus musculus [15]): Toxic

CS(=O)(=O)NCCNCc1ccc(-c2ccc3ncnc(Nc4ccc(OCc5cccc(F)c5)c(Cl)c4)c3c2)o1
pIC50 [1]: 7.80
pIC50 [2]: 7.73

CSCCNCc1ccc(-c2ccc3ncnc(Nc4ccc(OCc5cccc(F)c5)c(Cl)c4)c3c2)o1.Cc1ccc(S(=O)(=O)O)cc1
Tmax (Rattus norvegicus [16]): 3 h
pIC50 [1]: 7.74
pIC50 (BT-474): 7.45
Activity (Mus musculus [5]): Non-toxic
Cmax [17]: 854 ng/mL
Activity (Mus musculus [6]): Non-toxic
AUC(0-t) [18]: 7890 ng·h/mL
beta t1/2 (Rattus norvegicus [19]): 4.18 h
AUCt (Rattus norvegicus [20]): 1994 ng·h/mL
Tmax [21]: 3 h
AUC(0-inf) [22]: 8130 ng·h/mL
pIC50 (NCI-N87 [8]): 7.33
MRT [23]: 8.19 h
AUC (Rattus norvegicus [24]): 2058 ng·h/mL
inhibition in vivo at 200 mg/kg (SK-OV-3): 74.6%
MRT (Rattus norvegicus [25]): 8.34 h
inhibition in vivo at 200 mg/kg (NCI-N87 [26]): 84.7%
Activity (Mus musculus [11]): Non-toxic
Activity (Mus musculus [27]): Non-toxic
pIC50 [2]: 7.60
Activity (Mus musculus [13]): Non-toxic
Activity (Mus musculus [28]): Non-toxic
solubility [29]: 3 µg/mL
Cmax (Rattus norvegicus [30]): 242 ng/mL
half-life [31]: 4.43 h

CN1CCN(C(=O)c2ccc(-c3ccc4ncnc(Nc5ccc(OCc6cccc(F)c6)c(Cl)c5)c4c3)o2)CC1
pIC50 [1]: 7.27
pIC50 [2]: 6.63

CC(=O)N1CCN(Cc2ccc(-c3ccc4ncnc(Nc5ccc(OCc6cccc(F)c6)c(Cl)c5)c4c3)o2)CC1
pIC50 [1]: 8.17
pIC50 [2]: 7.94

Fc1cccc(COc2ccc(Nc3ncnc4ccc(-c5ccc(CN6CCOCC6)o5)cc34)cc2Cl)c1
pIC50 [1]: 7.88
pIC50 (BT-474): 7.07
pIC50 (NCI-N87 [8]): 7.20
pIC50 [2]: 7.59
